Compounds with a hit are over-represented: about 4.2% of the library has one in this group of screens.
GalR3 antag: GalR3 antagonists in HEK293 cells, primary screen, cell-based, fluorescence readout | HEK293 GalR3-CNG cAMP membrane potential fluorescence; galR3 body fused to GalR1 C-terminus | inhibition, % at 3 µM | 0.44% of 360,000 active | AID 651719, 2012;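 active means inhibition above the screen-wide average plus 3 SD, cut at about 13% in these data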;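 further: forskolin and galanin both at EC90 stimulate the cells; cAMP rise reported by CNG channel membrane potential dye signal; 0% = forskolin plus galanin with DMSO and 100% = forskolin alone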
Target sequence (O60755 1-299 limits assumed): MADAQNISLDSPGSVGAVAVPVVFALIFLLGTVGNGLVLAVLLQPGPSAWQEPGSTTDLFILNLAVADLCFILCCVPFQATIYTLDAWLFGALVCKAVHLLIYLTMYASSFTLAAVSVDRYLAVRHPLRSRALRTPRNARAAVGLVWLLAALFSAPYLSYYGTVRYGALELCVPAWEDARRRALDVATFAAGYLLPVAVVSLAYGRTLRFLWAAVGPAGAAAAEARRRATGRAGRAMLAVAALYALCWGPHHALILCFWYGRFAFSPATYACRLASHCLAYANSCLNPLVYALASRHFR
TAAR1 agonist: human TAAR1 agonists, primary screen, Fluo-8 calcium fluorescence, CHO RD-HGA16 cells. AID 624467, 2012. activation, % at 3 µM. vehicle wells 0%, saturating PEA agonist 100%. 0.99% of 360,000 active. Trace amine-associated receptor 1 (Homo sapiens), Q96RJ0;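 active means activation above the mean activation of all test compounds in the run plus 3 SD, cut at about 38% in these data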
Target sequence (Q96RJ0 whole entry, looked up): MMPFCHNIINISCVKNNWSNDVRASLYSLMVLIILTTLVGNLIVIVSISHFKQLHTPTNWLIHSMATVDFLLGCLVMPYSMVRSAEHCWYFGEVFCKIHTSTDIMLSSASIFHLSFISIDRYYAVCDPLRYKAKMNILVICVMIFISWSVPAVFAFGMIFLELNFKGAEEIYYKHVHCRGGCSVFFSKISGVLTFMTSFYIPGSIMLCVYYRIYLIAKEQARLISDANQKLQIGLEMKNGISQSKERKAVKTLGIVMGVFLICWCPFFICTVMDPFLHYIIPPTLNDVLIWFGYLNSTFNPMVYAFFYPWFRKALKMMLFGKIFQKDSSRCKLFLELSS
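Test system: RD-HGA16 (CHO) cells co-expressing Gα16 and hTAAR1 / Benchmarks: DMSO vehicle as 0%, PEA at EC100 as 100% / Repeats: no replicates (n 1) / Measure: % activation from peak over basal fluorescence ratio, DMSO-to-PEA scaled / Timing: 17-24 h plating, Fluo-8 75 min 37 °C, 30 min RT / Technique: kinetic Fluo-8 calcium fluorescence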
OX1R antag-1: antagonists of human orexin 1 receptor (OX1R); Orexin/Hypocretin receptor type 1 (Homo sapiens), O43613; OX1R-expressing cells, FRET antagonist read-out; inhibition, % at 6.6 µM; 1.8% of 330,000 active; in the data active means inhibition mostly above about 38%, no sharp cut-off; inactive means mostly below about 40%;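 further: 0% = agonist challenge alone and 100% = reference antagonist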
CHO parental Ca: ATP-evoked calcium signal inhibitors, parental CHO, primary screen, counter-screen for OX1R antagonist project, cell-based, fluorescence, Fluo-8 calcium dye; inhibition, % at 5.6 µM; AID 463079, 2010; 0.63% of 330,000 active; parental CHO-K1, ATP-induced calcium, Fluo-8 fluorescence;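 active means inhibition above that plate's mean sample inhibition plus 3 SD, cut at about 26% in these data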;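 further: 0% = ATP-challenged DMSO wells and 100% = DMSO wells without ATP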
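Measured by: calcium-sensitive Fluo-8 fluorescence / Test system: CHO parental line / Controls: ATP-challenged DMSO wells low, unchallenged DMSO wells high / Measure: % inhibition / Compound: single nominal dose of 5.6 µM per compound / Replicates: single well per compound, no replicates / Reagent: ATP as calcium-mobilizing challenge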
OX1R antag-2: OX1R (HCRTR1) antagonists, primary screen, fluorescence, CHO/OX1R cells, Fluo-8 calcium, orexin A | Orexin/Hypocretin receptor type 1 (Homo sapiens), O43613 | Fluo-8 calcium fluorescence | inhibition, % at 5 µM | 0.43% of 330,000 active;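 active means inhibition above its plate's threshold, mean inhibition of all tested compounds on the plate plus 3 SD, cut at about 37% in these data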;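 further: 0% = orexin A challenge wells and 100% = SB-334867-A antagonist wells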
TAAR1 antagonist: human TAAR1 antagonists, primary screen, Fluo-8 calcium fluorescence, CHO RD-HGA16 cells. Trace amine-associated receptor 1 (Homo sapiens), Q96RJ0. antagonist. inhibition, % at 3 µM. 1.5% of 360,000 active;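 active means inhibition above a per-plate cutoff, the mean inhibition of test compounds on that plate plus 3 SD, cut at about 49% in these data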;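 further: 0% = DMSO plus EC80 beta-PEA response and 100% = DMSO alone without agonist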
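Test system: RD-HGA16 CHO cells with stable hTAAR1 and Gα16 / Probe or stimulus: EC80 β-phenethylamine stimulus / Times: seeding 17-24 h prior, 75-min 37 °C, 30-min RT dye loading / Detection: Fluo-8 calcium-sensitive fluorescence / Read-out basis: % inhibition scaled between DMSO and EC80 PEA controls / Repeats: singlicate, one well per test compound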
nonsel antag count: nonselective antagonists in TAAR1 counter-screen cells, counter-screen for hTAAR1 antagonist project, cell-based, fluorescence, calcium; counterscreen cell line, antagonist mode; shares compounds with TAAR1 antagonist; AID 651780, 2012; inhibition, % at 3 µM; 77% of 2,400 active; in the data active means inhibition above about 22%;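 further: CHO-Ga16 host cells stimulated with ATP at an EC80 level; 0% = agonist EC80 plus vehicle and 100% = vehicle without agonist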
TAAR1 ant conf: human TAAR1 antagonists, retest of hits, confirmation, cell-based, fluorescence; shares compounds with TAAR1 antagonist; TAAR1-expressing cells, fluorescence antagonist read-out; inhibition, % at 3 µM; 40% of 2,400 active; AID 651785, 2012; in the data active means inhibition above about 49%;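 further: CHO-Ga16 host cells challenged with agonist PEA near its EC80; 0% = agonist at EC80 plus vehicle and 100% = vehicle with no agonist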
Ga16 ag counter: calcium activation in Ga16-expressing cells, counter-screen for TAAR1 antagonist project, cell-based, fluorescence. shares compounds with TAAR1 antagonist. agonist counterscreen. activation, % at 3 µM. 18% of 2,400 active. AID 651953, 2012; in the data active means activation above about 12%;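 further: 0% = vehicle wells and 100% = saturating stimulus response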
TAAR1 ag counter: TAAR1 activation by candidate antagonists – cell-based, fluorescence, counter-screen for TAAR1 antagonist project; shares compounds with TAAR1 antagonist; activation, % at 3 µM; 2% of 2,400 active; AID 651955, 2012; hTAAR1 cell line, agonist mode; in the data active means activation above about 37%;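 further: CHO cells stably expressing TAAR1 with calcium dye readout; 0% = DMSO vehicle and 100% = full agonist response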
Numbers without * were called inactive; / = no result given.

SMILES	GalR3 antag	TAAR1 agonist	OX1R antag-1	CHO parental Ca	OX1R antag-2	TAAR1 antagonist	nonsel antag count	TAAR1 ant conf	Ga16 ag counter	TAAR1 ag counter
COc1ccc(-c2cc(C(=O)NCC(c3ccccc3)N(C)C)c3ccccc3n2)cc1OC (stereo not drawn)	-5	12	7	-19	-32	27	/	/	/	/
Cc1ccc(F)cc1NC(=O)N1CCN(C2c3ccccc3-c3ccccc32)CC1	-7	27	6	-24	-10	10	/	/	/	/
COCCn1c(SCC(=O)Nc2ccccc2OC)nc2c(oc3ccccc32)c1=O	-5	0	13	-29	-41	52*	21	33	2	0
O=C(O)c1cc([N+](=O)[O-])ccc1-c1ccc([N+](=O)[O-])cc1C(=O)O	-2	2	/	/	/	-22	/	/	/	/
O=C(OCCc1cc2ccccc2c(=O)o1)c1ccc(F)cc1	-2	18	6	-8	0	19	/	/	/	/
COc1c(C)cc(C(=O)C2CCCN(C(=O)c3csc(C)n3)C2)cc1C (stereo not drawn)	5	0	32	-12	-14	-19	/	/	/	/
O=C(Nc1ccc(N2CCN(C(=O)c3ccccc3)CC2)cc1)c1cc2ccccc2o1	1	15	24	-2	15	77*	44*	62*	10	14
O=C(Nc1ccc(-c2cn3ccsc3n2)cc1)c1ccc(F)c(S(=O)(=O)N2CCOCC2)c1	-4	23	31	17	1	91*	39*	75*	12*	7
O=C(Nc1cc(=O)c2ccccc2o1)N1CCOCC1	0	17	22	-22	-25	64*	17	26	7	5
O=C(CCc1ccccc1)c1c(O)cc(O)cc1O	-6	3	16	4	2	68*	25*	30	4	1
COc1ccc(C2CC3(CC(C)(C)NC(=S)N3)Oc3cc(O)cc(C)c32)cc1 (stereo not drawn)	2	1	4	-21	-14	2	/	/	/	/
O=S(CC(O)COCc1ccc(Cl)cc1)c1ccccn1 (stereo not drawn)	0	11	2	4	7	-4	/	/	/	/
C/C(=N\NC(=O)COc1ccccc1[N+](=O)[O-])c1cccc(NC(=O)c2ccncc2)c1	3	24	31	-5	-8	86*	38*	58*	15*	16
COCC(=O)n1cc(C(=O)OC)c2ccccc21	5	5	11	-7	-1	2	/	/	/	/
CCOC(=O)CCP(=O)(O)C(C)(O)c1ccccc1 (stereo not drawn)	-7	6	12	-2	-6	107*	-1	-2	7	7
Cc1cccc(/C=C/C(=O)c2cc(Br)ccc(=O)c2O)c1	-3	35	14	-10	-12	51*	36*	27	14*	17
COc1ccc(C2=NS(=O)(=O)N(C)C(C(=O)Nc3cc(C)ccc3O)=C2)cc1OC	/	13	10	18	-8	70*	40*	51*	9	6
COc1ccc(-n2nc(C(=O)NCC(=O)Nc3cc(OC)c(OC)c(OC)c3)c3ccccc3c2=O)cc1	-1	18	30	-11	-25	58*	28*	51*	7	8
COc1ccc(Br)cc1CNC(=O)C1CCN(S(=O)(=O)N2CCC(C)CC2)CC1	-1	-1	16	-18	-33	-5	/	/	/	/
COC(=O)c1cccc(NC(=O)CSc2nnc(COc3cccc(C)c3)n2C)c1	-5	12	15	-12	-17	21	/	/	/	/
Cc1ccc(N=Cc2cc3c(cc2O)OC(N)=C(C#N)C3c2ccccc2)cc1 (stereo not drawn)	-1	10	19	1	-9	-45	/	/	/	/
O=C(CN(Cc1ccc(Cl)cc1)C(=O)CNS(=O)(=O)c1ccc(F)cc1)NCC1CCCO1 (stereo not drawn)	-7	-5	34	-12	-20	1	/	/	/	/
CCOc1ccccc1OCC(=O)Nc1nnc(C)s1	-5	6	4	-8	-14	4	/	/	/	/
COc1cccc(-c2cccc3c4c([nH]c23)[C@@H]2C[C@H]3[C@@H](C(=O)N2CC4)[C@H](C)ON3C)c1	-5	6	/	/	/	53*	22*	36	5	9
O=C(Cc1c(F)cccc1Cl)Nc1ccccc1-c1ccccc1	-7	2	42	-8	-7	4	/	/	/	/
SMILES	GalR3 antag	TAAR1 agonist	OX1R antag-1	CHO parental Ca	OX1R antag-2	TAAR1 antagonist	nonsel antag count	TAAR1 ant conf	Ga16 ag counter	TAAR1 ag counter
O=S(Cc1ccccc1)Cc1ccccc1	-1	0	/	/	/	20	/	/	/	/
Cc1csc(NC(=O)CSc2ccc([N+](=O)[O-])cn2)n1	-3	0	43	-6	-18	-23	/	/	/	/
COc1ccc(O)c(/C=N/NC(=S)NCCc2ccccc2)c1	-7	22	20	0	-17	54*	27*	57*	15*	44*
CCN(CC(=O)Nc1c(C(=O)OC)[nH]c2ccc(Cl)cc12)c1ccc2c(c1)OCO2	-2	6	32	-14	-7	60*	27*	37	5	3
COc1ccc2cc(/C=C3\SC(=S)NC3=O)c(N3CCOCC3)nc2c1	-5	4	74*	-11	-15	53*	36*	42	5	0
O=C(COc1ccc(Cl)cc1Cl)Nc1ccc(CN2CCOCC2)cc1	-3	13	-6	6	-27	-11	/	/	/	/
